Test results: ChEMBL document CHEMBL1125360 (J Med Chem, 1992)
pIC50, pKi: −log10 of the molar value. Where a SMILES comes first, the peptide text is derived from it. [ ]: non-standard residue; d: D form. The star is where a group is joined. Tyr(Nα,Nα-allyl2) = C=CCN(CC=C)[C@@H](Cc1ccc(O)cc1)C(=O)*; Aib = CC(C)(N)C(=O)O

Columns and labels:
[1] = species: Cavia porcellus; experiment: Antagonistic activity against EK in guinea pig ileal longitudinal muscle (GPI); assay type: functional, Muscle tissue
In short: (§1)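 Electrically stimulated guinea pig ileal longitudinal muscle or mouse vas deferens. Test ligand incubated 15 min before standard agonist challenge (morphine, ethylketazocine or DADLE). Ligand at 100 nM, or at 10, 20 or 30 nM when it had agonist activity, kept at or below its ED20.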

[2] = species: Cavia porcellus; experiment: Antagonistic activity against morphine in guinea pig ileal longitudinal muscle (GPI); assay type: functional, Muscle tissue; in short: as §1
[3] = species: Cavia porcellus; experiment: The compound was tested for opioid agonist activity against guinea pig ileal longitudinal muscle (GPI); assay type: functional, Muscle tissue
In short: (§2)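 Electrically stimulated guinea pig ileal longitudinal muscle and mouse vas deferens. For full agonists, 4-6 concentrations gave concentration-response curves compared with standard agonists in the same preparation. IC50 is the concentration giving a half-maximal response, with 95% confidence limits.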

[4] = species: Mus musculus; experiment: Antagonistic activity against DADLE in smooth muscle preparation (MVD); assay type: functional, Muscle tissue; in short: as §1
[5] = species: Mus musculus; experiment: Antagonistic activity against morphine in smooth muscle preparation (MVD); assay type: functional, Muscle tissue; in short: as §1
[6] = species: Mus musculus; experiment: The compound was evaluated for antinociceptive potency using abdominal stretch assay in mice; assay type: functional, Abdomen; set-up: unit not given here
In short: (§3)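 Mouse antinociception by abdominal stretch or tail flick assay. Test compound given icv. ED50 in nmol/mouse with 95% confidence limits.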

[7] = species: Mus musculus; experiment: The compound was tested for opioid agonist activity against mouse vas deferens (MVD); assay type: functional; in short: as §2
[8] = species: Cavia porcellus; experiment: Opiod agonistic activity against delta enriched smooth muscle preparation.; assay type: functional; settings: Muscle tissue
[9] = species: Mus musculus; experiment: The compound was evaluated for antinociceptive potency using tail flick assay in mice; assay type: functional; in short: as §3
[10] = species: Mus musculus; experiment: Effect of the opioid antagonist (beta-funaltrexamine, mu) on the antinociceptive potency using abdominal stretch assay in mice.; assay type: functional, Abdomen
In short: (§4)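 Mice pretreated sc with β-FNA 20 µmol/kg 24 h before, norBNI 12 µmol/kg 2 h before, or NTI 44 µmol/kg 0.5 h before. Test compound then given icv in the abdominal stretch or tail flick assay. ED50 ratio is pretreated ED50 divided by control ED50, with 95% confidence limits.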

[11] = species: Mus musculus; experiment: Effect of the opioid antagonist (beta-funaltrexamine, mu) on the antinociceptive potency using tail flick assay in mice.(values in the parenthesis indicate 95% confidence limits); assay type: functional
In short: (§5)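 Mice, tail flick assay. Antagonist given sc beforehand: beta-FNA 20 µmol/kg 24 h before, or norBNI 12 µmol/kg 2 h before. Test compound then given icv. ED50 ratio = ED50 of test compound in pretreated mice divided by control ED50, with 95% confidence limits.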

[12] = species: Mus musculus; experiment: Effect of the opioid antagonist (naltrindole, delta) on the antinociceptive potency using abdominal stretch assay in mice; assay type: functional, Abdomen; in short: as §4
[13] = species: Mus musculus; experiment: Effect of the opioid antagonist (naltrindole, delta) on the antinociceptive potency using tail flick assay; assay type: functional; in short: as §4
[14] = species: Mus musculus; experiment: Effect of the opioid antagonist (norbinaltorphimine, kappa) on the antinociceptive potency using abdominal stretch assay in mice.; assay type: functional, Abdomen; in short: as §4
[15] = species: Mus musculus; experiment: Effect of the opioid antagonist (norbinaltorphimine, kappa) on the antinociceptive potency using tail flick assay in mice; assay type: functional; in short: as §5
[16] = species: Mus musculus; experiment: The compound was tested for antagonizing the antinociceptive potency of DPDPE using abdominal assay in mice.; assay type: functional, Abdomen
In short: (§6)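 Mice, abdominal stretch assay. Agonist peak times after icv dosing: DSLET 10 min, DPDPE 20 min, U50488H 15 min, morphine 30 min. Read-out is the agonist ED50 ratio with 95% confidence limits.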

[17] = species: Mus musculus; experiment: The compound was tested for antagonizing the antinociceptive potency of DSLET using abdominal assay in mice.; assay type: functional, Abdomen; in short: as §6
[18] = species: Mus musculus; experiment: The compound was tested for antagonizing the antinociceptive potency of U-50,488H using abdominal assay in mice; assay type: functional, Abdomen; in short: as §6
[19] = species: Mus musculus; experiment: The compound was tested for antagonizing the antinociceptive potency of morphine using abdominal assay in mice; assay type: functional, Abdomen; in short: as §6
[20] = molecular target: Kappa-type opioid receptor (Cavia porcellus, UniProt P41144); experiment: The compound was evaluated for binding affinity against the opioid receptor kappa in guinea pig brain membranes using [3H]- U-69,593; assay type: cell membranes, Membrane
In short: (§7)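 Competition binding on guinea pig brain membranes. δ sites labelled with [3H]DPDPE, μ with [3H]DAMGO, κ with [3H]U69593. A footnote also describes κ labelling with [3H]ethylketazocine in the presence of 1 µM DAMGO.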

[21] = molecular target: T1, Mu-type opioid receptor (Cavia porcellus, UniProt P97266); experiment: The compound was evaluated for binding affinity against opioid receptor mu in guinea pig brain membranes using [3H]- DAMGO as ligand; assay type: cell membranes, Membrane; in short: as §7
[22] = molecular target: Opioid receptor (Mus musculus, UniProt P42866+P32300+P33534); experiment: Compound was tested for agonistic activity against the opioid receptor in electrically stimulated mouse vas deference; assay type: functional; in short: as §2
[23] = species: Cavia porcellus; experiment: The compound was evaluated for antagonistic activity by incubating with the smooth muscle preparation (GPI) for 15 min prior to testing with Ethylketazocine (EK); assay type: functional, Muscle tissue; in short: as §1
[24] = species: Cavia porcellus; experiment: The compound was evaluated for antagonistic activity by incubating with the smooth muscle preparation (GPI) for 15 min prior to testing with morphine; assay type: functional, Muscle tissue; in short: as §1
[25] = species: Mus musculus; experiment: The compound was evaluated for antagonistic activity by incubating with the smooth muscle preparation (MVD) for 15 min prior to testing with DADLE; assay type: functional, Muscle tissue; in short: as §1
[26] = species: Mus musculus; experiment: The compound was evaluated for antagonistic activity by incubating with the smooth muscle preparation (MVD) for 15 min prior to testing with morphine; assay type: functional, Muscle tissue; in short: as §1
[27] = species: Mus musculus; experiment: The compound was evaluated for antinociceptive potency using abdominal stretch assay in mice.; assay type: functional, Abdomen; in short: as §3
[28] = tested on: Delta-type opioid receptor; experiment: Selectivity for kappa to delta opioid receptors was determined; settings: Cavia porcellus
[29] = molecular target: Mu-type opioid receptor (Cavia porcellus) (UniProt P97266); experiment: Selectivity for mu to delta opioid receptors was determined
[30] = The compound was evaluated for binding affinity against Opioid receptor delta 1 in guinea pig brain membrane using [3H]- DPDPE as ligand
[31] = species: Cavia porcellus; experiment: Opiod agonistic activity against delta enriched smooth muscle preparation; assay type: functional; settings: Muscle tissue
[32] = species: Mus musculus; experiment: The compound was tested for antagonizing the antinociceptive potency of DPDPE using abdominal assay in mice.(values in the parenthesis indicate 95% confidence limits); assay type: functional, Abdomen
[33] = species: Mus musculus; experiment: The compound was tested for antagonizing the antinociceptive potency of DSLET using abdominal assay in mice.(values in the parenthesis indicate 95% confidence limits); assay type: functional, Abdomen
[34] = species: Mus musculus; experiment: The compound was tested for antagonizing the antinociceptive potency of U-50,488H using abdominal assay in mice.(values in the parenthesis indicate 95% confidence limits); assay type: functional, Abdomen
[35] = species: Mus musculus; experiment: The compound was tested for antagonizing the antinociceptive potency of morphine using abdominal assay in mice.(values in the parenthesis indicate 95% confidence limits); assay type: functional, Abdomen
[36] = molecular target: T1, Mu-type opioid receptor; experiment: The compound was evaluated for binding affinity against Opioid receptor mu 1 in guinea pig brain membranes; assay type: cell membranes, Membrane; in short: as §7

Kappa-type opioid receptor, sequence (P41144 whole entry): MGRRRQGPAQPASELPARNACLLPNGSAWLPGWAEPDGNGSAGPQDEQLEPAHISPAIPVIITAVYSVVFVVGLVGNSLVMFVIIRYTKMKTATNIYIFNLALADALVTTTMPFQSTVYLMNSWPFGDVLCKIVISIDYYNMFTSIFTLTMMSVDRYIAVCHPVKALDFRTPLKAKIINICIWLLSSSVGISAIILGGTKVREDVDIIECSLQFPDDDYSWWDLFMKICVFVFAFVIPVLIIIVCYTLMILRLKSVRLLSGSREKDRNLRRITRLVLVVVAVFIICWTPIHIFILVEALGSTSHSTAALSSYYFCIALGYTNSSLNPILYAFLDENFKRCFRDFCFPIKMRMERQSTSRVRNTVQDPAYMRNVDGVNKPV
T1 sequence (P97266 whole entry): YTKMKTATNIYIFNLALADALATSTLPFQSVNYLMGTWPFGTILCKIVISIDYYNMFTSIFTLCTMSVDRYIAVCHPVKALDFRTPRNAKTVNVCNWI
Mu-type opioid receptor (Cavia porcellus), sequence (P97266 whole entry): as above

Compound | IC50 ratio [1] | IC50 ratio [2] | Max response [3] | IC50 ratio [4] | IC50 ratio [5] | ED50 [6] | Max response [7] | ED50 [9] | pKi [20] | pKi [21] | IC50 [22] | Ratio [28] | Ratio [29] | other results
CN1CC[C@]23c4c5ccc(O)c4O[C@H]2c2c(c4ccccc4n2C)C[C@@]3(O)[C@H]1C5 | 0.5 | 0.7 | 9% | 1.2 | 1 | 0.01 | 23% | – | – | – | – | – | – | –
Oc1ccc2c3c1O[C@H]1c4[nH]c5ccccc5c4C[C@@]4(O)[C@@H](C2)N(CCc2ccccc2)CC[C@]314 | 0.8 | 0.8 | 15% | 0.6 | 0.9 | 0.4 | – | 2.2 nmol/mouse | < 6.00 | < 6.00 | 171 nM | – | – | pIC50 [8]: 7.12; ED50 ratio [10]: 1.3; ED50 ratio [11]: 5.8; ED50 ratio [12]: 4; ED50 ratio [13]: 3.2; ED50 ratio [14]: 5.5; ED50 ratio [15]: 21.6; ED50 ratio [16]: 1.4; ED50 ratio [17]: 2.8; ED50 ratio [18]: 0.6; ED50 ratio [19]: 0.4
CN1CC[C@]23c4c5ccc(O)c4O[C@H]2c2[nH]c4ccccc4c2C[C@H]3[C@H]1C5 | 0.5 | 1 | 9% | 4.2 | 0.9 | – | 34% | – | – | – | – | – | – | –
CN1CC[C@]23c4c5ccc(O)c4O[C@H]2c2oc4ccccc4c2C[C@@]3(O)[C@H]1C5 | – | – | 23% | – | – | – | 41% | – | – | – | – | – | – | IC50 ratio [23]: 0.8; IC50 ratio [24]: 0.5; IC50 ratio [25]: 10.2; IC50 ratio [26]: 0.8
CN1CC[C@]23c4c5ccc(O)c4O[C@H]2c2[nH]c4ccccc4c2C[C@@]3(O)[C@H]1C5 [OXYMORPHINDOLE] | 0.9 | 0.9 | 12% | 1.3 | 0.9 | – | 65% | – | – | – | – | 6380 | 669 | ED50 [27]: 0.019 nM; pKi [30]: 9.15
Oc1ccc2c3c1O[C@H]1c4[nH]c5ccccc5c4C[C@H]4C(C2)NCC[C@]314 | 1.3 | 0.6 | 20% | 0.8 | 1 | – | – | – | 8.28 | 6.43 | 85 nM | 176 | 71 | –
Oc1ccc2c3c1O[C@H]1c4[nH]c5ccccc5c4C[C@H]4[C@@H](C2)N(C/C=C/c2ccccc2)CC[C@]314 | – | – | 2% | – | – | – | 19% | – | < 6.00 | < 6.00 | – | > 9 | > 9 | IC50 ratio [23]: 0.9; IC50 ratio [24]: 0.8; IC50 ratio [25]: 0.8; IC50 ratio [26]: 1.1
Oc1ccc2c3c1O[C@H]1c4[nH]c5ccccc5c4C[C@H]4[C@@H](C2)N(CCc2ccccc2)CC[C@]314 | 0.9 | 0.8 | 1900% | 0.6 | 0.9 | – | – | 6.3 nmol/mouse | 5.58 | 6.76 | 179 nM | 120 | 8 | pIC50 [31]: 6.76
Oc1ccc2c3c1O[C@H]1c4[nH]c5ccccc5c4C[C@@]4(O)C(C2)NCC[C@]314 | 0.8 | 0.7 | 41% | 0.9 | 0.7 | 1.1 | – | 10.9 nmol/mouse | < 6.00 | – | 124 nM | > 357 | 224 | pIC50 [31]: 6.92; ED50 ratio [10]: 0.9; ED50 ratio [12]: 1.2; ED50 ratio [13]: 1.6; ED50 ratio [14]: 1.6; ED50 ratio [32]: 2.5; ED50 ratio [33]: 5.4; ED50 ratio [34]: 0.7; ED50 ratio [35]: 1.1; pKi [36]: < 6.00
CSCC[C@H](NC(=O)[C@H](Cc1ccc(O)cc1)NC(=O)CNC(=O)CNC(=O)[C@H](Cc1ccccc1)NC(=O)[C@H](CC(C)C)NC(=O)[C@H](N)CO)C(=O)N[C@H](C(=O)O)[C@@H](C)O | – | – | – | – | – | 0.0032 | – | 0.45 nmol/mouse | – | – | – | – | – | –
Oc1ccc2c3c1O[C@H]1c4[nH]c5ccccc5c4C[C@@]4(O)[C@@H](C2)N(CC2CC2)CC[C@]314 [NALTRINDOLE] | – | – | – | – | – | – | – | – | – | – | – | – | – | ED50 [27]: 0.04 nM
C=CCN(CC=C)[C@@H](Cc1ccc(O)cc1)C(=O)NC(C)(C)C(=O)NC(C)(C)C(=O)N[C@@H](Cc1ccccc1)C(=O)N[C@@H](CC(C)C)C(=O)O ({Tyr(Nα,Nα-allyl2)}-[Aib][Aib]FL-OH) | – | – | – | – | – | – | – | – | – | – | – | > 29 | > 29 | pKi [30]: 7.46
